Data reported in ChEMBL document CHEMBL3853295, “Design and synthesis of novel pyrazolo[1,5-a]pyrimidine derivatives bearing nitrogen mustard moiety and evaluation of their antitumor activity in vitro and in vivo” (Eur J Med Chem, 2016).

Tests used:
[1] = Cytotoxicity against human MCF7 cells after 72 hrs by MTT assay; format: functional, cell-based; conditions: MCF7, 72 h
Method in brief: (§1)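 Cells cultured in DMEM or RPMI 1640 with 10% FBS. Seeded at about 2 × 10^3 per well and grown 24 h at 37 °C, 5% CO2. Compounds added at final 0.1–1000 uM for 72 h, 5 wells per concentration. MTT added for 4 h at 37 °C, then lysis overnight. Absorbance read at 570 nm against a 650 nm reference; IC50 calculated.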

[2] = Cytotoxicity against human SH-SY5Y cells after 72 hrs by MTT assay; format: functional, cell-based; method in brief: as §1
[3] = Cytotoxicity against human A549 cells after 72 hrs by MTT assay; format: functional, cell-based; conditions: A549, 72 h; method in brief: as §1
[4] = Cytotoxicity against human HepG2 cells after 72 hrs by MTT assay; format: functional, cell-based; conditions: HepG2, 72 h; method in brief: as §1
[5] = Cytotoxicity against human DU145 cells after 72 hrs by MTT assay; format: functional, cell-based; conditions: DU-145, 72 h; method in brief: as §1
[6] = Cytotoxicity against human GES-1 cells assessed as reduction in cell viability after 72 hrs by MTT assay; format: toxicity, cell-based, GES1; method in brief: as §1
[7] = Antitumor activity against human HepG2 cells xenografted in nude mouse assessed as tumor growth inhibition at 10 mg/kg, ip administered every day for 15 times measured from day 12 to 26; format: functional; design: scale not given: the % may be the effect or the level left
Method in brief: (§2)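 Female nude mice given 5 × 10^6 HepG-2 cells subcutaneously in the left flank. Randomized, n = 5 per group. Daily i.p. injection for 15 times, with saline as vehicle control. Tumor length and width recorded every other day; volume taken as 1/2·length·width² once tumors reached 130–160 mm3. Result is tumor growth inhibition versus the saline group.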

[8] = Antitumor activity against human HepG2 cells xenografted in nude mouse assessed as tumor growth inhibition at 20 mg/kg, ip administered every day for 15 times measured from day 12 to 26; format: functional; design: scale not given: the % may be the effect or the level left; method in brief: as §2

| SMILES | IC50 [1] [µM] | IC50 [2] [µM] | IC50 [3] [µM] | IC50 [4] [µM] | IC50 [5] [µM] | IC50 at 72 h [6] [µM] | Activity [7] [%] | Activity [8] [%] |
| --- | --- | --- | --- | --- | --- | --- | --- | --- |
| COc1cc(Nc2cc(CN(CCCl)CCCl)nc3c(C#N)cnn23)cc(OC)c1 | > 100 | > 100 | > 100 | > 100 | > 100 | – | – | – |
| N#Cc1cnn2c(Nc3ccc(F)cc3)cc(CN(CCCl)CCCl)nc12 | 77.5 | > 100 | > 100 | 64.2 | 84.4 | – | – | – |
| N#Cc1cnn2c(Nc3ccc(N(CCCl)CCCl)cc3)cc(CN3CCC(c4ccccc4)CC3)nc12 | > 100 | > 100 | > 100 | > 100 | > 100 | – | – | – |
| N#Cc1cnn2c(Nc3ccc(F)c(Cl)c3)cc(CN(CCCl)CCCl)nc12 | 76.8 | > 100 | > 100 | 89.4 | 27.4 | – | – | – |
| C#Cc1cccc(Nc2cc(CN(CCCl)CCCl)nc3c(C#N)cnn23)c1 | 34 | > 100 | > 100 | 44.2 | 83.1 | – | – | – |
| CNC(=O)c1cc(Oc2ccc(NC(=O)Nc3ccc(Cl)c(C(F)(F)F)c3)cc2)ccn1 [SORAFENIB] | – | 27.7 | 19.5 | – | – | 10.7 | 47.9 | 54.93 |
| N#Cc1cnn2c(Nc3cccc(N(CCCl)CCCl)c3)cc(CN3CCCC3)nc12 | 37.5 | 15.7 | 17.5 | 14.4 | 35.4 | – | – | – |
| CCOC(=O)c1ccc(Nc2cc(CN(CCCl)CCCl)nc3c(C#N)cnn23)cc1 | 26.4 | 64.4 | 85.4 | 52.1 | 37.3 | – | – | – |
| Cc1cc(C)cc(Nc2cc(CN(CCCl)CCCl)nc3c(C#N)cnn23)c1 | > 100 | > 100 | 97.4 | 59.4 | > 100 | – | – | – |
| N#Cc1cnn2c(Nc3cccc(F)c3)cc(CN(CCCl)CCCl)nc12 | > 100 | > 100 | > 100 | 67.2 | > 100 | – | – | – |
| N#Cc1cnn2c(Nc3ccc(Br)cc3)cc(CN(CCCl)CCCl)nc12 | 28.3 | 49.1 | 61.4 | 37.2 | 33.1 | – | – | – |
| N#Cc1cnn2c(Nc3ccc(Cl)cc3)cc(CN(CCCl)CCCl)nc12 | 33 | 50.6 | 79.5 | 39.3 | 42.9 | – | – | – |
| N#Cc1cnn2c(Nc3cccc(N(CCCl)CCCl)c3)cc(CN3CCC(N4CCCCC4)CC3)nc12 | 25.1 | 9.36 | 13.2 | 9.07 | 22.4 | – | – | – |
| N#Cc1cnn2c(Nc3cc(F)cc(F)c3)cc(CN(CCCl)CCCl)nc12 | 84.4 | > 100 | > 100 | > 100 | > 100 | – | – | – |
| Cc1cccc(Nc2cc(CN(CCCl)CCCl)nc3c(C#N)cnn23)c1 | 25.8 | 79.9 | > 100 | 62.1 | 35 | – | – | – |
| N#Cc1cnn2c(Nc3cccc(Cl)c3)cc(CN(CCCl)CCCl)nc12 | 23 | > 100 | > 100 | 56.6 | 43.5 | – | – | – |
| CC1CCN(Cc2cc(Nc3ccc(N(CCCl)CCCl)cc3)n3ncc(C#N)c3n2)CC1 | 82.9 | 19.2 | 18.3 | 23.6 | 43.4 | 17.5 | – | – |
| N#Cc1cnn2c(Nc3cccc(N(CCCl)CCCl)c3)cc(CN3CCC(O)CC3)nc12 | 70.4 | 36.7 | 35.8 | 29.7 | > 100 | – | – | – |
| N#Cc1cnn2c(Nc3ccc(N(CCCl)CCCl)cc3)cc(CN3CCCC3)nc12 | 12.4 | 9.17 | 9.84 | 5.54 | 27.2 | 13.7 | – | – |
| N#Cc1cnn2c(Nc3ccccc3Br)cc(CN(CCCl)CCCl)nc12 | > 100 | > 100 | > 100 | > 100 | > 100 | – | – | – |
| CN1CCN(Cc2cc(Nc3cccc(N(CCCl)CCCl)c3)n3ncc(C#N)c3n2)CC1 | 41.1 | 15.3 | 19.5 | 17.6 | 50.5 | – | – | – |
| CCOC(=O)C1CCN(Cc2cc(Nc3ccc(N(CCCl)CCCl)cc3)n3ncc(C#N)c3n2)CC1 | > 100 | 74.1 | > 100 | 74.2 | > 100 | – | – | – |

| SMILES | IC50 [1] [µM] | IC50 [2] [µM] | IC50 [3] [µM] | IC50 [4] [µM] | IC50 [5] [µM] | IC50 at 72 h [6] [µM] | Activity [7] [%] | Activity [8] [%] |
| --- | --- | --- | --- | --- | --- | --- | --- | --- |
| N#Cc1cnn2c(Nc3ccccc3Cl)cc(CN(CCCl)CCCl)nc12 | > 100 | > 100 | > 100 | > 100 | > 100 | – | – | – |
| CN(C)C1CCN(Cc2cc(Nc3cccc(N(CCCl)CCCl)c3)n3ncc(C#N)c3n2)CC1 | 25.2 | 15.3 | 12.7 | 9.22 | 27 | – | – | – |
| CN(C)C1CCN(Cc2cc(Nc3ccc(N(CCCl)CCCl)cc3)n3ncc(C#N)c3n2)CC1 | 12.4 | 7.86 | 5.12 | 4.01 | 7.67 | 11.1 | – | – |
| N#Cc1cnn2c(Nc3ccc(F)c(C(F)(F)F)c3)cc(CN(CCCl)CCCl)nc12 | 75.1 | > 100 | > 100 | > 100 | > 100 | – | – | – |
| CCN1CCN(Cc2cc(Nc3cccc(N(CCCl)CCCl)c3)n3ncc(C#N)c3n2)CC1 | 23.9 | 22.7 | 16.5 | 16.6 | 44.1 | – | – | – |
| N#Cc1cnn2c(Nc3cccc(Br)c3)cc(CN(CCCl)CCCl)nc12 | 41 | > 100 | > 100 | 49.7 | > 100 | – | – | – |
| N#Cc1cnn2c(Nc3cccc(N(CCCl)CCCl)c3)cc(CN3CCOCC3)nc12 | > 100 | 61 | > 100 | 33.4 | > 100 | – | – | – |
| N#Cc1cnn2c(Nc3ccc(N(CCCl)CCCl)cc3)cc(CN3CCOCC3)nc12 | 11.3 | 6.71 | 13.6 | 5.51 | 10.7 | – | – | – |
| Cc1cc(Nc2cc(CN(CCCl)CCCl)nc3c(C#N)cnn23)ccc1F | 38 | 77.9 | 75 | 39 | 76.1 | – | – | – |
| N#Cc1cnn2c(Nc3cccc(N(CCCl)CCCl)c3)cc(CN3CCC(c4ccccc4)CC3)nc12 | > 100 | > 100 | > 100 | > 100 | > 100 | – | – | – |
| CN(C)Cc1cc(Nc2cccc(N(CCCl)CCCl)c2)n2ncc(C#N)c2n1 | 54.6 | 40.8 | 39.8 | 33.6 | 59.3 | – | – | – |
| CN(C)Cc1cc(Nc2ccc(N(CCCl)CCCl)cc2)n2ncc(C#N)c2n1 | 6.53 | 8.68 | 6.22 | 3.16 | 18.9 | 11 | – | – |
| N#Cc1cnn2c(Nc3ccc(C(F)(F)F)cc3)cc(CN(CCCl)CCCl)nc12 | 33 | > 100 | > 100 | 55.5 | 95.1 | – | – | – |
| CCN1CCN(Cc2cc(Nc3ccc(N(CCCl)CCCl)cc3)n3ncc(C#N)c3n2)CC1 | 13.8 | 8.4 | 14.8 | 10.7 | 21.7 | 13.5 | – | – |
| CC1CCN(Cc2cc(Nc3cccc(N(CCCl)CCCl)c3)n3ncc(C#N)c3n2)CC1 | > 100 | 25.9 | 35.9 | 33.8 | 55.8 | – | – | – |
| N#Cc1cnn2c(Nc3ccc(N(CCCl)CCCl)cc3)cc(CN3CCC(CO)CC3)nc12 | 16.2 | 11.5 | 12.8 | 8.54 | 26.8 | – | – | – |
| N#Cc1cnn2c(Nc3ccc(N(CCCl)CCCl)cc3)cc(CN3CCC(O)CC3)nc12 | 20.4 | 13.7 | 20.6 | 9.11 | 20.9 | – | – | – |
| N#Cc1cnn2c(Nc3cccc(N(CCCl)CCCl)c3)cc(CN3CCC(CO)CC3)nc12 | 41.1 | 30.7 | 27.9 | 18.4 | 33.4 | – | – | – |
| Cc1ccccc1Nc1cc(CN(CCCl)CCCl)nc2c(C#N)cnn12 | 99.2 | > 100 | > 100 | > 100 | > 100 | – | – | – |
| CCOC(=O)C1CCN(Cc2cc(Nc3cccc(N(CCCl)CCCl)c3)n3ncc(C#N)c3n2)CC1 | > 100 | > 100 | > 100 | 88.1 | > 100 | – | – | – |
| CN1CCN(Cc2cc(Nc3ccc(N(CCCl)CCCl)cc3)n3ncc(C#N)c3n2)CC1 | 12.2 | 7.42 | 8.9 | 2.92 | 23.6 | 8.29 | – | – |
| N[C@@H](Cc1ccc(N(CCCl)CCCl)cc1)C(=O)O [MELPHALAN] | 40.6 | > 100 | 43.8 | 18.3 | > 100 | – | – | – |
